Test results taken from article PMC5990500 (Neurology and Therapy, 2017).
Where two headings read alike, the source gives them in different places.

Key:
[1] = tested on: cGMP; details: cited from earlier work
[2] = assay type: in vivo, human
In short: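 Randomized, double-blind, placebo-controlled study in DSM-IV schizophrenia patients (18–55 y, clinically stable, on one antipsychotic). Plasma AUC0−∞, Cmax and tmax taken on day 1, and AUCtau,ss, Cmax,ss and tmax,ss at steady state (day 14). Dose proportionality was fitted by log-log linear regression.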

[3] = tested on: rat hippocampal slices; details: application to rat hippocampal slices; cited from earlier work
[4] = tested on: healthy male volunteers; details: cited from earlier work
[5] = tested on: cGMP; details: healthy male volunteers, single oral dose; cited from earlier work
[6] = tested on: memory performance; details: cited from earlier work
[7] = healthy male volunteers, single oral dose; cited from earlier work
[8] = tested on: patients with mild-to-moderate schizophrenia; test: Safety and tolerability; assay type: in vivo, human
In short: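 Patients were randomized 1:1:1:1 to oral test compound (25, 50 or 100 mg) or placebo once daily for 14 days, double-blind. Assessments were AEs, vital signs, 12-lead ECG, clinical laboratory tests, physical examination, CGI-I, PANSS, C-SSRS, Snellen visual acuity and Ishihara colour vision. End-of-treatment visit came 7–14 days after the last dose. All dosed patients were included, and results were summarized descriptively.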

[9] = tested on: patients with mild-to-moderate probable Alzheimer's disease; details: cited from earlier work
[10] = steady state vs single dose, 25 to 100 mg
[11] = phase II placebo-controlled study

O=c1[nH]c(Cc2ccccn2)nc2c1cnn2C1CCOCC1 [BI 409306]
cGMP in rat cerebrospinal fluid (CSF) and prefrontal cortex [1]: dose-dependent increase
dose proportionality of exposure ([2]; 25- to 100-mg dose range): dose-proportional from 50 to 100 mg
gCV% of exposure (inter-individual variability) ([2]; CYP2C19 µM predicted phenotype): 154%
gCV% of exposure (inter-individual variability) ([2]; CYP2C19 EM predicted phenotype): 152%
gCV% of exposure (inter-individual variability) ([2]; CYP2C19 IM predicted phenotype): 48.4%
exposure by CYP2C19 predicted phenotype ([2]; IM, EM, UM patients): highest in patients with the CYP2C19 IM predicted phenotype, followed by EM and UM patients
half-life ([2]; human, plasma, oral): 1.1 to 1.85 h
gCV of AUC0−∞ (inter-individual variability), range over dose groups ([2]; single dose): 98.4% to 108%
gCV of C max (inter-individual variability), range over dose groups ([2]; single dose): 73.3% to 106%
time to reach C max ([2]; single dose, across 25, 50, 100 mg): 30 to 45 min
gCV of AUCtau,ss (inter-individual variability), range over dose groups ([2]; steady state): 86.8% to 112%
gCV of C max,ss (inter-individual variability), range over dose groups ([2]; steady state): 74.4% to 90.9%
accumulation ratio AUC, range over dose groups [2, 10]: 0.758–1.13
accumulation ratio C max, range over dose groups [2, 10]: 0.768–1.40
effect on long-term potentiation (LTP) [3]: significant enhancement of long-term potentiation
frequency of eye disorders ([4]; healthy male Chinese and Japanese subjects receiving BI 409306): 29.8%
time to resolution of visual AEs / eye disorders ([4]; healthy male volunteers): 1 to 2 h
cGMP in the CSF [5]: dose- and concentration-dependent increase
memory performance [6]: improved memory performance
maximum concentration in CSF as % of the maximum plasma concentration [7]: 28.31%
mean change from baseline in total PANSS score ([8]; 25 mg qd, day 7): −0.1
mean change from baseline in total PANSS score ([8]; 25 mg qd, day 13): 2.3
mild suicidal ideation after treatment initiation (C-SSRS score = 1), patients ([8]; 50 mg qd): one patient
mean change from baseline in total PANSS score ([8]; 50 mg qd, day 7): −0.2
mean change from baseline in total PANSS score ([8]; 50 mg qd, day 13): 0.0
mean change from baseline in total PANSS score ([8]; 100 mg qd, day 7): −1.4
mean change from baseline in total PANSS score ([8]; 100 mg qd, day 13): −3.6
effect on mean pupil diameter relative to placebo ([8]; 25, 50, 100 mg qd): negligible effect
CGI-I, overall disease status ([8]; 25, 50, 100 mg qd 14 days): no change or minimal improvement
changes in laboratory parameters, vital signs, or ECGs ([8]; 25, 50, 100 mg qd 14 days): No clinically relevant or dose-related changes
deaths, serious AEs, discontinuation due to AEs ([8]; 25, 50, 100 mg qd 14 days): no deaths, serious AEs or discontinuation due to AEs
intensity of AEs ([8]; 25, 50, 100 mg qd 14 days): mild
tolerability ([8]; 25, 50, 100 mg qd 14 days): well tolerated
color discrimination (Ishihara plates) ([8]; all treatment groups): normal at maximum time points in all the patients

C[C@@H]1CN(Cc2ncccn2)C[C@H]1c1nc2c(cnn2C2CCOCC2)c(=O)[nH]1 [PF-04447943]
efficacy vs placebo in cognition, behavior, clinician-rated global change ([9]; 12-week treatment): not more effective than placebo
estimated median exposure relative to the IC50 [9, 11]: remained above the IC50 for the entire dosing duration
maximal concentrations relative to the IC50 [9, 11]: approximately five times the IC50
